Data set [1] can be described thus: stability of the isolated pure compounds on storage. It counts as physicochemical. As to conditions: pure isolated compound; decomposition followed by discoloration and LC-MS.
For data set [2], the target named is serine protease chymotrypsin (Bos taurus, UniProt P00766). The data set is described as follows: chymotrypsin chemiluminescent assay with and without detergent. The data set is classed as biochemical. As to conditions: read-out: IC50, inhibition of chymotrypsin; without detergent. Put shortly: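 Serine protease chymotrypsin, standard chemiluminescent read-out. Each test compound run in parallel without detergent and with 0.01% (v/v) Triton added, to screen for aggregation-based inhibition; IC50 derived under each condition.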

As a reminder, the IC50 is the concentration that inhibits the measured activity by half.

Take Sebestenoid A [Compound 1]: in data set [1], the “stability after isolation in pure form” value is recorded as “stable”.
Turning to Sebestenoid D [Compound 4], the “stability after isolation in pure form” value in data set [1] is listed as “decomposed rapidly”. Besides, the half-maximal inhibitory concentration (IC50) in data set [2] is 27 µM.
For Sebestenoid C [Compound 3], in that order: “stable” and 33 µM.
Consider Sebestenoid B [Compound 2], for which, in data set [1], the “stability after isolation in pure form” value is given as “decomposed rapidly”.

Source of the values: paper PMC2984665 (Phytochemistry, 2010).
